Data published in ChEMBL document CHEMBL2311274, “Triazole-based inhibitors of geranylgeranyltransferase II” (Bioorg Med Chem Lett, 2013).

Assays:
[1] = Inhibition of recombinant GGTase 2 (unknown origin) by scintillation counting in presence of [3H]GGPP; set-up: species or system Homo sapiens
How it was run: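 Recombinant GGTase II reaction containing radiolabeled GGPP as prenyl donor, a Rab protein as acceptor substrate, and REP. IC50 obtained from inhibition of transfer.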

RPMI-8226 = experiment: Cytotoxicity against human multiple myeloma RPMI8226 measured after 24 to 48 hrs by MTT assay; type: functional, cell-based

Row | Compound | IC50 [1] | IC50 (RPMI-8226)
1 | O=P(O)(O)C(O)(Cc1cccnc1)P(=O)(O)O [RISEDRONIC ACID] | > 1000 µM | 
2 | CC(C)=CCC/C(C)=C/CC/C(C)=C/CCC(C)=CCn1cc(CC(P(=O)(O)O)P(=O)(O)O)nn1 (mixture of isomers) | 100 µM | 1000 µM
3 | O=P(O)(O)C(Cc1cn(Cc2ccc3ccccc3c2)nn1)P(=O)(O)O | > 2000 µM | > 1000 µM
4 | CC(C)=CCC/C(C)=C/CCC(C)=CCn1cc(CC(P(=O)(O)O)P(=O)(O)O)nn1 (mixture of isomers) | 650 µM | 900 µM
5 | CC(C)=CCCC(C)=CCn1cc(CC(P(=O)(O)O)P(=O)(O)O)nn1 (mixture of isomers) | > 2000 µM | > 1000 µM
6 | O=P(O)(O)C(Cc1cn(Cc2ccccc2)nn1)P(=O)(O)O | 2000 µM | > 1000 µM
